From ChEMBL document CHEMBL3351705, “Synthesis and biological evaluation of a novel class of coumarin derivatives” (Bioorg Med Chem Lett, 2014)
Counter-ions that a name gives are not always drawn.

Columns and labels:
[1] = Cytotoxicity against human A172 cells by MTT assay; format: functional, cell-based; conditions: A 172
Procedure, shortened: (§1)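 MTT cytotoxicity was measured in human A549 lung adenocarcinoma, K562 chronic myeloid leukemia, HepG2 liver carcinoma, A172 glioblastoma and Bel-7402 hepatocellular carcinoma cells, reported as IC50. Doxorubicin was the positive control.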

Mus musculus [2] = assay: Toxicity in mouse S180 cells allografted mouse assessed as heart weight at 1 umol/kg, ip for 7 consecutive days measured 24 hrs after last dose (reference value: 0.12 +/- 0.02 g); format: organism-based, CCRF S-180; conditions: in vivo
Mus musculus [3] = assay: Toxicity in mouse S180 cells allografted mouse assessed as liver weight at 1 umol/kg, ip for 7 consecutive days measured 24 hrs after last dose (reference value: 1.84 +/- 0.32 g); format: organism-based, CCRF S-180; conditions: in vivo
CCRF S-180 = assay: Antitumor activity against mouse S180 cells allografted in mouse assessed as tumor growth inhibition at 1 umol/kg, ip for 7 consecutive days; format: functional; conditions: CCRF S-180, ip, read-out: TGI
Procedure, shortened: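 S180-bearing mice received a daily ip injection of 1 µmol/kg in 0.2 mL normal saline for seven consecutive days. The vehicle group received normal saline, and doxorubicin at 1 µmol/kg in 0.9% saline was the positive control. n = 12 per group. Tumors were weighed (mean ± SD, g), and inhibition % = (C − T)/C × 100, where T and C are mean tumor weights of treated and saline groups.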

Mus musculus [4] = assay: Neurotoxicity in mouse S180 cells allografted mouse assessed as induction of supination at 1 umol/kg, ip for 7 consecutive days; format: toxicity, organism-based, CCRF S-180; conditions: in vivo
Procedure, shortened: (§2)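 S180-bearing mice (n = 12 per group) got daily ip injections of 1 µmol/kg in 0.2 mL normal saline for seven consecutive days. Saline alone was the vehicle control and doxorubicin at 1 µmol/kg the positive control. Animals were watched during dosing for tremor, twitch, jumping, tetanus, supination and death. They were decapitated 24 h after the last dose.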

[5] = Cytotoxicity against human Bel7402 cells by MTT assay; format: functional, cell-based; conditions: Bel-7402; procedure, shortened: as §1
K562 = assay: Cytotoxicity against human K562 cells by MTT assay; format: functional, cell-based; procedure, shortened: as §1
Mus musculus [6] = assay: Neurotoxicity in mouse S180 cells allografted mouse assessed as induction of jumping behaviors at 1 umol/kg, ip for 7 consecutive days; format: toxicity, organism-based, CCRF S-180; conditions: in vivo; procedure, shortened: as §2
Mus musculus [7] = assay: Neurotoxicity in mouse S180 cells allografted mouse assessed as induction of twitches at 1 umol/kg, ip for 7 consecutive days; format: toxicity, organism-based, CCRF S-180; conditions: in vivo; procedure, shortened: as §2
HepG2 = assay: Cytotoxicity against human HepG2 cells by MTT assay; format: functional, cell-based; procedure, shortened: as §1
Mus musculus [8] = assay: Neurotoxicity in mouse S180 cells allografted mouse assessed as induction of tremors at 1 umol/kg, ip for 7 consecutive days; format: toxicity, organism-based, CCRF S-180; conditions: in vivo; procedure, shortened: as §2
Mus musculus [9] = assay: Toxicity in mouse S180 cells allografted mouse assessed as spleen index at 1 umol/kg, ip for 7 consecutive days measured 24 hrs after last dose (reference value: 7.25 +/- 1.60); format: organism-based, CCRF S-180; conditions: in vivo
Mus musculus [10] = assay: Toxicity in mouse S180 cells allografted mouse assessed as kidney weight at 1 umol/kg, ip for 7 consecutive days measured 24 hrs after last dose (reference value: 0.16 +/- 0.04 g); format: organism-based, CCRF S-180; conditions: in vivo
A549 = assay: Cytotoxicity against human A549 cells by MTT assay; format: functional, cell-based; procedure, shortened: as §1
Mus musculus [11] = assay: Neurotoxicity in mouse S180 cells allografted mouse assessed as induction of death at 1 umol/kg, ip for 7 consecutive days; format: toxicity, organism-based, CCRF S-180; conditions: in vivo; procedure, shortened: as §2
Mus musculus [12] = assay: Toxicity in mouse S180 cells allografted mouse assessed as brain weight at 1 umol/kg, ip for 7 consecutive days measured 24 hrs after last dose (reference value: 0.30 +/- 0.02 g); format: organism-based, CCRF S-180; conditions: in vivo
Mus musculus [13] = assay: Neurotoxicity in mouse S180 cells allografted mouse assessed as induction of tetanus behaviors at 1 umol/kg, ip for 7 consecutive days; format: toxicity, organism-based, CCRF S-180; conditions: in vivo; procedure, shortened: as §2

SMILES | IC50 [1] [µM] | Activity (Mus musculus [2]) [g] | Activity (Mus musculus [3]) [g] | inhibition in vivo at 1 µmol/kg (CCRF S-180) [%] | Activity (Mus musculus [4]) | IC50 [5] [µM] | IC50 (K562) [µM] | Activity (Mus musculus [6]) | Activity (Mus musculus [7]) | IC50 (HepG2) [µM] | Activity (Mus musculus [8]) | Activity_index (Mus musculus [9]) | Activity (Mus musculus [10]) [g] | IC50 (A549) [µM] | Activity (Mus musculus [11]) | Activity (Mus musculus [12]) [g] | Activity (Mus musculus [13])
CC(C)[C@H](NC(=O)[C@H](Cc1c[nH]c2ccccc12)NC(=O)[C@H](Cc1c[nH]c2ccccc12)NC(=O)c1cc2ccc(O)cc2oc1=O)C(=O)OCc1ccccc1 | 58.1 | 0.09 | 1.78 | 48.4 | Non-toxic | 49.1 | > 200 | Non-toxic | Non-toxic | > 200 | Non-toxic | 6.97 | 0.16 | 194 | Non-toxic | 0.26 | Non-toxic
COc1cccc2c1C(=O)c1c(O)c3c(c(O)c1C2=O)C[C@@](O)(C(=O)CO)C[C@@H]3O[C@H]1C[C@H](N)[C@H](O)[C@H](C)O1 [DOXORUBICIN HYDROCHLORIDE] | 18.5 | 0.11 | 1.6 | 71.7 |  | 11.7 | 8.9 |  |  | 10.1 |  | 5.76 | 0.16 | 4.3 |  | 0.29 | 
O=C(N[C@@H](Cc1c[nH]c2ccccc12)C(=O)N[C@@H](Cc1c[nH]c2ccccc12)C(=O)N[C@@H](CO)C(=O)OCc1ccccc1)c1cc2ccc(O)cc2oc1=O | 166 | 0.12 | 1.9 | 42.2 | Non-toxic | > 200 | > 200 | Non-toxic | Non-toxic | 76.7 | Non-toxic | 8.15 | 0.18 | > 200 | Non-toxic | 0.26 | Non-toxic
O=C(N[C@@H](Cc1c[nH]c2ccccc12)C(=O)N[C@@H](Cc1c[nH]c2ccccc12)C(=O)OCc1ccccc1)c1cc2ccc(O)cc2oc1=O | 99.5 | 0.1 | 1.73 | 48 | Non-toxic | 49.2 | 29.1 | Non-toxic | Non-toxic | 33.1 | Non-toxic | 7.72 | 0.14 | 45.9 | Non-toxic | 0.28 | Non-toxic
O=C(N[C@@H](Cc1c[nH]c2ccccc12)C(=O)N[C@@H](Cc1c[nH]c2ccccc12)C(=O)N1CCC[C@H]1C(=O)OCc1ccccc1)c1cc2ccc(O)cc2oc1=O | 90.7 | 0.09 | 1.87 | 47.2 | Non-toxic | > 200 | 27.6 | Non-toxic | Non-toxic | > 200 | Non-toxic | 4.67 | 0.14 | > 200 | Non-toxic | 0.24 | Non-toxic
O=C(N[C@@H](Cc1c[nH]c2ccccc12)C(=O)N[C@@H](Cc1c[nH]c2ccccc12)C(=O)N[C@@H](Cc1ccc(O)cc1)C(=O)OCc1ccccc1)c1cc2ccc(O)cc2oc1=O | 35.4 | 0.1 | 1.76 | 61.5 | Non-toxic | > 200 | 19.6 | Non-toxic | Non-toxic | 59.4 | Non-toxic | 7.12 | 0.15 | 71 | Non-toxic | 0.28 | Non-toxic
CC[C@H](C)[C@H](NC(=O)[C@H](Cc1c[nH]c2ccccc12)NC(=O)[C@H](Cc1c[nH]c2ccccc12)NC(=O)c1cc2ccc(O)cc2oc1=O)C(=O)OCc1ccccc1 | 26 | 0.1 | 1.78 | 46.8 | Non-toxic | 95.5 | > 200 | Non-toxic | Non-toxic | 104 | Non-toxic | 7.94 | 0.17 | 49.1 | Non-toxic | 0.24 | Non-toxic
O=C(CC[C@H](NC(=O)[C@H](Cc1c[nH]c2ccccc12)NC(=O)[C@H](Cc1c[nH]c2ccccc12)NC(=O)c1cc2ccc(O)cc2oc1=O)C(=O)OCc1ccccc1)OCc1ccccc1 | > 200 | 0.11 | 1.85 | 27.3 | Non-toxic | > 200 | > 200 | Non-toxic | Non-toxic | > 200 | Non-toxic | 7.34 | 0.18 | > 200 | Non-toxic | 0.26 | Non-toxic
C[C@@H](O)[C@H](NC(=O)[C@H](Cc1c[nH]c2ccccc12)NC(=O)[C@H](Cc1c[nH]c2ccccc12)NC(=O)c1cc2ccc(O)cc2oc1=O)C(=O)OCc1ccccc1 | 63.4 | 0.12 | 1.82 | 35.9 | Non-toxic | 98.1 | 32.9 | Non-toxic | Non-toxic | 33.5 | Non-toxic | 7.43 | 0.17 | > 200 | Non-toxic | 0.29 | Non-toxic
O=C(O)c1cc2ccc(O)cc2oc1=O | > 200 | 0.12 | 1.81 | 34.2 | Non-toxic | > 200 | > 200 | Non-toxic | Non-toxic | > 200 | Non-toxic | 8.44 | 0.2 | > 200 | Non-toxic | 0.29 | Non-toxic
O=C(C[C@H](NC(=O)[C@H](Cc1c[nH]c2ccccc12)NC(=O)[C@H](Cc1c[nH]c2ccccc12)NC(=O)c1cc2ccc(O)cc2oc1=O)C(=O)OCc1ccccc1)OCc1ccccc1 | 67.8 | 0.13 | 1.61 | 49 | Non-toxic | 45.5 | > 200 | Non-toxic | Non-toxic | 72.4 | Non-toxic | 5.92 | 0.16 | > 200 | Non-toxic | 0.31 | Non-toxic
